Measurements reported in ChEMBL document CHEMBL2062372, “Biotin analogues with antibacterial activity are potent inhibitors of biotin protein ligase” (ACS Med Chem Lett, 2012).
In brackets after ≈: the same amount, converted by molar mass.

How the values were obtained:
[1] = Displacement of [3H]-biotin from Escherichia coli BPL after 20 mins by scintillation counting
In short: (§1)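 Purified recombinant BPL was tested in an in vitro biotinylation assay that measured incorporation of radiolabeled biotin into protein. Ki is reported where inhibition was seen, as the mean (standard error) of three independent experiments.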

[2] = Selectivity ratio of Ki for Escherichia coli BPL to Ki for human BPL
In short: (§2)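 Selectivity is the ratio of Ki values from the radiolabeled-biotin incorporation assay with purified recombinant BPLs. Each Ki is the mean of three independent experiments.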

[3] = Selectivity ratio of Ki for Escherichia coli BPL to Ki for Staphylococcus aureus BPL; in short: as §2
[4] = Selectivity ratio of Ki for human BPL to Ki for Staphylococcus aureus BPL; in short: as §2
HepG2 = experiment: Cytotoxicity against human HepG2 cells assessed as change in metabolic activity at 64 ug/ml after 24 to 48 hrs by WST1 assay; assay type: ADME, cell-based
[5] = Displacement of [3H]-biotin from Staphylococcus aureus BPL after 20 mins by scintillation counting; in short: as §1
Biotin--protein ligase = target: T1, Biotin--protein ligase (Homo sapiens, UniProt P50747); experiment: Displacement of [3H]-biotin from human BPL after 20 mins by scintillation counting; in short: as §1
T1 sequence (P50747 whole entry): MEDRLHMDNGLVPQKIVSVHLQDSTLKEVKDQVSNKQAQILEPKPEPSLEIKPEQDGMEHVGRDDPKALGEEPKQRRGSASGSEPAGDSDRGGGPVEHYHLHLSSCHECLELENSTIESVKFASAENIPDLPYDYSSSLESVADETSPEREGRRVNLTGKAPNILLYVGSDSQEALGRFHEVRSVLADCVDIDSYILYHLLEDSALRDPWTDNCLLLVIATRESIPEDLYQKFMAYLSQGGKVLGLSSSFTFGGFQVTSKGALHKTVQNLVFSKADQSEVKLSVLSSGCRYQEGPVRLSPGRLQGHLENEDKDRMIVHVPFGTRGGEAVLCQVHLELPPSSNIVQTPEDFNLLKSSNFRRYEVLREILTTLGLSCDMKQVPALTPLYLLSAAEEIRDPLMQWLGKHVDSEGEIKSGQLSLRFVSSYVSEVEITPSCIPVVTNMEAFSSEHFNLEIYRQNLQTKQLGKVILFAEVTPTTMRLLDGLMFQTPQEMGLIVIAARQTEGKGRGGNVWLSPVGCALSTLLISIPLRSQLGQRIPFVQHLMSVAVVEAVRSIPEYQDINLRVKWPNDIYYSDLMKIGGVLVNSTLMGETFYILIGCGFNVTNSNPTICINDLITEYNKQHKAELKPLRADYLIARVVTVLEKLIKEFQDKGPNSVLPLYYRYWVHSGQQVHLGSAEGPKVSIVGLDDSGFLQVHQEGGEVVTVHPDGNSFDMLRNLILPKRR

Staphylococcus = experiment: Antibacterial activity against coagulase-negative Staphylococcus after 16 to 24 hrs by broth microdilution method; assay type: functional
[6] = Binding affinity to Staphylococcus aureus BPL by surface plasmon resonance
In short: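 S. aureus BPL was immobilized on the SPR surface, with varying inhibitor concentrations in the running buffer. Ka and kd come from the sensorgrams. KD was calculated from steady-state affinity where on and off rates were too fast for kinetic evaluation.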

Staphylococcus aureus [7] = experiment: Antibacterial activity against methicillin-resistant Staphylococcus aureus after 16 to 24 hrs by broth microdilution method; assay type: functional
Staphylococcus aureus [8] = experiment: Antibacterial activity against methicillin-susceptible Staphylococcus aureus after 16 to 24 hrs by broth microdilution method; assay type: functional

Compound	Ki [1] [µM]	Ratio Ki [2]	Ratio Ki [3]	Ratio Ki [4]	Activity (HepG2)	Ki [5] [µM]	Ki (Biotin--protein ligase) [µM]	MIC50 (Staphylococcus) [µg/mL]	MIC90 (Staphylococcus) [µg/mL]	Kd [6] [µM]	MIC50 (Staphylococcus aureus [7]) [µg/mL]	MIC90 (Staphylococcus aureus [7]) [µg/mL]	MIC50 (Staphylococcus aureus [8]) [µg/mL]	MIC90 (Staphylococcus aureus [8]) [µg/mL]
C#CCCCCCC[C@@H]1SC[C@@H]2NC(=O)N[C@@H]21	20	1.7	8.3	5	Non-toxic	2.4	12	–	–	–	–	–	–	–
CCCCCC[C@@H]1SC[C@@H]2NC(=O)N[C@@H]21	7.3	1.1	14	12.4	Non-toxic	0.52	6.43	–	–	–	–	–	–	–
NCCCCC[C@@H]1SC[C@@H]2NC(=O)N[C@@H]21	> 20	–	–	–	–	> 20	> 20	–	–	–	–	–	–	–
NCCCC[C@@H]1SC[C@@H]2NC(=O)N[C@@H]21	> 20	–	–	–	–	> 20	> 20	–	–	–	–	–	–	–
C#CCCCCC[C@@H]1SC[C@@H]2NC(=O)N[C@@H]21	7.33	2.1	24.4	11.7	Non-toxic	0.3	3.5	–	–	–	–	–	–	–
O=C1N[C@H]2[C@H](CS[C@H]2CCCCCCO)N1	> 20	–	–	–	Non-toxic	> 20	> 20	–	–	–	–	–	–	–
CCCCC[C@@H]1SC[C@@H]2NC(=O)N[C@@H]21	1.1	7.9	22	2.8	Non-toxic	0.05	0.14	2 (≈ 9.33 µM)	8 (≈ 37.3 µM)	0.06	8 (≈ 37.3 µM)	16 (≈ 74.6 µM)	8 (≈ 37.3 µM)	16 (≈ 74.6 µM)
C#CCCCC[C@@H]1SC[C@@H]2NC(=O)N[C@@H]21	0.9	4.5	11.3	2.5	Non-toxic	0.08	0.2	4 (≈ 17.8 µM)	8 (≈ 35.7 µM)	0.08	8 (≈ 35.7 µM)	16 (≈ 71.3 µM)	8 (≈ 35.7 µM)	16 (≈ 71.3 µM)
O=C1N[C@H]2[C@H](CS[C@H]2CCCCCO)N1	3.96	1	1.2	1.1	–	3.37	3.85	–	–	2.5	–	–	–	–
